In brackets after ≈: the same amount, converted by molar mass. Activity calls are given as the source filed them. The rule behind the calls is not given here.
How the values were obtained:
Micrococcus luteus [1] = assay: Antibacterial activity against Micrococcus luteus after 24 hrs by twofold serial dilution method; format: functional
Summary of the method: (§1)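 Bacteria grown in Mueller Hinton broth for 24 h at 37 °C and diluted to about 10^4 CFU/ml. Compound in 2% DMSO was serially diluted two-fold (1000 to 15.62 µg/ml) in medium in 96-well plates and inoculated. Plates were incubated 24 h at 37 °C. 5 µl of broth was spotted onto MHA, and MIC was taken as the lowest concentration with no visible growth on agar.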

[2] = test system: Salmonella enterica subsp. enterica serovar Paratyphi B; assay: Antibacterial activity against Salmonella paratyphi B after 24 hrs by twofold serial dilution method; format: functional
Summary of the method: (§2)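 Broth microdilution in MHB following the standard bacterial reference method. Compound was dissolved in DMSO (2%) and serially diluted two-fold from 1000 to 15.62 µg/ml in 96-well plates, with an inoculum of about 10^4 CFU/ml. Streptomycin and ciprofloxacin were positive controls. After 24 h at 37 °C, 5 µl of broth was subcultured on MHA. MIC was the lowest concentration without visible growth on agar.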

Klebsiella aerogenes [3] = assay: Antibacterial activity against Enterobacter aerogenes MTCC 111 after 24 hrs by twofold serial dilution method; format: functional; settings: MTCC 111, 24 h; summary of the method: as §1
Staphylococcus aureus [4] = assay: Antibacterial activity against methicillin-resistant Staphylococcus aureus after 24 hrs by twofold serial dilution method; format: functional; summary of the method: as §2
Staphylococcus aureus [5] = assay: Antibacterial activity against Staphylococcus aureus MTCC 96 after 24 hrs by twofold serial dilution method; format: functional; settings: MTCC 96, 24 h; summary of the method: as §1
Proteus vulgaris [6] = assay: Antibacterial activity against Proteus vulgaris MTCC 1771 after 24 hrs by twofold serial dilution method; format: functional; settings: MTCC 1771, 24 h; summary of the method: as §1
Klebsiella pneumoniae [7] = assay: Antibacterial activity against Klebsiella pneumoniae MTCC 109 after 24 hrs by twofold serial dilution method; format: functional; settings: MTCC 109, 24 h; summary of the method: as §1
Salmonella typhimurium [8] = assay: Antibacterial activity against Salmonella Typhimurium MTCC 1251 after 24 hrs by two-fold serial dilution method; format: functional, Salmonella enterica subsp. enterica serovar Typhimurium; settings: Salmonella enterica, MTCC 1251, 24 h; summary of the method: as §1
Candida albicans [9] = assay: Antifungal activity against Candida albicans MTCC 227 at 1000 ug/disc after 48 hrs by disc diffusion assay; format: functional; settings: MTCC 227, 48 h, read-out: IZ
Summary of the method: (§3)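 Fungal disc diffusion with inoculum from SDA spores (filamentous) or SDB culture (yeast). Test cultures were swabbed on agar, and discs at 1000 µg/disc were left 30 min at room temperature, with a solvent negative control. Plates were incubated 48 h at 27 °C. Zone of inhibition was measured in mm, and the experiment was repeated twice.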

Micrococcus luteus [10] = assay: Antibacterial activity against Micrococcus luteus at 1000 ug/disc after 24 hrs by disc diffusion assay; format: functional; settings: read-out: IZ
Summary of the method: (§4)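 Disc diffusion on Mueller Hinton agar. Cultures (about 10^4 CFU/ml) were swabbed on and dried 10 min. Discs loaded at 1000 µg/disc were left 30 min at room temperature for diffusion, with a solvent negative control. Plates were incubated 24 h at 37 °C. Inhibition zones were measured in mm, and the experiment was done twice.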

Klebsiella aerogenes [11] = assay: Antibacterial activity against Enterobacter aerogenes MTCC 111 at 1000 ug/disc after 24 hrs by disc diffusion assay; format: functional; settings: for zone of inhibition at 1000 µg/disc: MTCC 111, 24 h, read-out: IZ; summary of the method: as §4
[12] = test system: Salmonella enterica subsp. enterica serovar Paratyphi B; assay: Antibacterial activity against Salmonella paratyphi B at 1000 ug/disc after 24 hrs by disc diffusion assay; format: functional; settings: for zone of inhibition at 1000 µg/disc: read-out: IZ
Summary of the method: (§5)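 Disc diffusion on Mueller Hinton agar. Bacteria were grown 24 h at 37 °C in MHB and diluted to about 10^4 CFU/ml, swabbed onto plates and dried 10 min. Discs were loaded at 1000 μg/disc and held 30 min at room temperature for diffusion. Solvent served as negative control. After 24 h at 37 °C, inhibition zones were read in mm; run twice.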

Staphylococcus aureus [13] = assay: Antibacterial activity against Staphylococcus aureus MTCC 96 at 1000 ug/disc after 24 hrs by disc diffusion assay; format: functional; settings: for zone of inhibition at 1000 µg/disc: MTCC 96, 24 h, read-out: IZ; summary of the method: as §4
Proteus vulgaris [14] = assay: Antibacterial activity against Proteus vulgaris MTCC 1771 at 1000 ug/disc after 24 hrs by disc diffusion assay; format: functional; settings: MTCC 1771, 24 h, read-out: IZ; summary of the method: as §4
Botrytis cinerea [15] = assay: Antifungal activity against Botrytis cinerea after 48 to 72 hrs by twofold serial dilution method; format: functional
Summary of the method: (§6)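 Broth two-fold serial dilution, 1000 to 15.62 µg/ml, with compound dissolved in 2% DMSO, in 96-well plates. Filamentous fungal spores came from 10-day SDA slants at 28 °C, and yeast from SDB grown 48 h at 28 °C. Incubation was 48-72 h at 28 °C. MIC was the lowest concentration with no visible fungal growth.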

Botrytis cinerea [16] = assay: Antifungal activity against Botrytis cinerea at 1000 ug/disc after 48 hrs by disc diffusion assay; format: functional; settings: for zone of inhibition at 1000 µg/disc: read-out: IZ; summary of the method: as §3
[17] = Antifungal activity against Malassezia pachydermatis at 1000 ug/disc after 48 hrs by disc diffusion assay; format: functional; summary of the method: as §3
Klebsiella pneumoniae [18] = assay: Antibacterial activity against Klebsiella pneumoniae MTCC 109 at 1000 ug/disc after 24 hrs by disc diffusion assay; format: functional; settings: for zone of inhibition at 1000 µg/disc: MTCC 109, 24 h, read-out: IZ; summary of the method: as §4
[19] = Antifungal activity against Malassezia pachydermatis after 48 to 72 hrs by twofold serial dilution method; format: functional; summary of the method: as §6
Candida albicans [20] = assay: Antifungal activity against Candida albicans MTCC 227 after 48 to 72 hrs by twofold serial dilution method; format: functional; summary of the method: as §6
Salmonella typhimurium [21] = assay: Antibacterial activity against Salmonella Typhimurium MTCC 1251 at 1000 ug/disc after 24 hrs by disc diffusion assay; format: functional, Salmonella enterica subsp. enterica serovar Typhimurium; settings: Salmonella enterica, MTCC 1251, 24 h; read-out: IZ; summary of the method: as §4
Staphylococcus aureus [22] = assay: Antibacterial activity against methicillin-resistant Staphylococcus aureus at 1000 ug/disc after 24 hrs by disc diffusion assay; format: functional; settings: for zone of inhibition at 1000 µg/disc: read-out: IZ; summary of the method: as §5

Compound	zone of inhibition at 1000 µg/disc (Candida albicans [9]) [mm]	zone of inhibition at 1000 µg/disc (Micrococcus luteus [10]) [mm]	zone of inhibition at 1000 µg/disc (Klebsiella aerogenes [11]) [mm]	zone of inhibition at 1000 µg/disc [12] [mm]	zone of inhibition at 1000 µg/disc (Staphylococcus aureus [13]) [mm]	zone of inhibition at 1000 µg/disc (Proteus vulgaris [14]) [mm]	MIC (Botrytis cinerea [15])	zone of inhibition at 1000 µg/disc (Botrytis cinerea [16]) [mm]	inhibition zone (IZ) [17]	zone of inhibition at 1000 µg/disc (Klebsiella pneumoniae [18]) [mm]	MIC [19] [µg/mL]	MIC (Candida albicans [20]) [µg/mL]	zone of inhibition at 1000 µg/disc (Salmonella typhimurium [21]) [mm]	zone of inhibition at 1000 µg/disc (Staphylococcus aureus [22]) [mm]	further results
O=C(O)c1cn(C2CC2)c2cc(N3CCNCC3)c(F)cc2c1=O [CIPROFLOXACIN]	–	–	–	–	–	–	–	–	–	–	–	–	–	–	MIC (Micrococcus luteus [1]): > 100 µg/mL; MIC [2]: 6.25 µg/mL (≈ 18.9 µM); MIC (Klebsiella aerogenes [3]): < 0.78 µg/mL; MIC (Staphylococcus aureus [4]): > 100 µg/mL; MIC (Staphylococcus aureus [5]): < 0.78 µg/mL; MIC (Proteus vulgaris [6]): < 0.78 µg/mL; MIC (Klebsiella pneumoniae [7]): < 0.78 µg/mL; MIC (Salmonella typhimurium [8]): > 100 µg/mL
CCCCN1C(=O)C2(C3=C(CN2C)C(=O)c2ccccc2C3=O)c2ccccc21 (configuration not stated)	10	13	10	9	17	10	500 µg/mL (≈ 1290 µM)	9	11 mm	13	250 (≈ 647 µM)	500 (≈ 1290 µM)	15	8	MIC (Micrococcus luteus [1]): 250 µg/mL (≈ 647 µM); MIC [2]: 500 µg/mL (≈ 1290 µM); MIC (Klebsiella aerogenes [3]): 500 µg/mL (≈ 1290 µM); MIC (Staphylococcus aureus [4]): 500 µg/mL (≈ 1290 µM); MIC (Staphylococcus aureus [5]): 62.5 µg/mL (≈ 162 µM); MIC (Proteus vulgaris [6]): 500 µg/mL (≈ 1290 µM); MIC (Klebsiella pneumoniae [7]): 250 µg/mL (≈ 647 µM); MIC (Salmonella typhimurium [8]): 125 µg/mL (≈ 323 µM)
OC(Cn1cncn1)(Cn1cncn1)c1ccc(F)cc1F [FLUCONAZOLE]	–	–	–	–	–	–	inactive	–	–	–	12.5 (≈ 40.8 µM)	> 100	–	–	–
CN1CC2=C(C(=O)c3ccccc3C2=O)C12C(=O)N(Cc1ccccc1)c1ccccc12 (configuration not stated)	8	9	8	8	9	8	–	10	9 mm	10	–	–	9	8	–
O=C1C2=C(C(=O)c3ccccc31)C1(C(=O)N(Cc3ccccc3)c3ccccc31)N1CCCC21 (configuration not stated)	8	9	8	–	10	10	–	–	9 mm	8	–	–	9	8	inhibition zone (IZ) [12]: inactive; inhibition zone (IZ) (Botrytis cinerea [16]): inactive
C#CCN1C(=O)C2(C3=C(C(=O)c4ccccc4C3=O)C3CCCN32)c2ccccc21 (configuration not stated)	8	9	–	8	–	8	–	9	inactive	–	–	–	9	–	inhibition zone (IZ) (Klebsiella aerogenes [11]): inactive; inhibition zone (IZ) (Staphylococcus aureus [13]): inactive; inhibition zone (IZ) (Klebsiella pneumoniae [18]): inactive; inhibition zone (IZ) (Staphylococcus aureus [22]): inactive
CC(=O)N1CCN(c2ccc(OCC3COC(Cn4ccnc4)(c4ccc(Cl)cc4Cl)O3)cc2)CC1 (configuration not stated) [KETOCONAZOLE]	22	–	–	–	–	–	25 µg/mL (≈ 47 µM)	–	28 mm	–	15 (≈ 28.2 µM)	25 (≈ 47 µM)	–	–	inhibition zone (IZ) (Botrytis cinerea [16]): inactive

Reference: ChEMBL document CHEMBL1955865, “Synthesis of novel spirooxindole derivatives by one pot multicomponent reaction and their antimicrobial activity” (2012)
